Reference: ChEMBL document CHEMBL1955811, “Inhibition of colony-stimulating-factor-1 signaling in vivo with the orally bioavailable cFMS kinase inhibitor GW2580” (Proc Natl Acad Sci U S A, 2005)
Active and inactive are the calls of the source. The rule behind the calls is not given here.

Experiments:
Mus musculus [1] = experiment: Inhibition of thioglycolate-induced macrophage influx into peritoneal cavity in mouse at 80 mg/kg, po BID starting 1 hr before thioglycolate challenge for 4 days; format: functional
Outline: (§1)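 Female C3H/HEN mice (22-26 g) were dosed orally with compound suspended in 0.5% hydroxypropylmethylcellulose/0.1% Tween 80 (0.2 ml per mouse). Thioglycolate (1.5 ml) was injected i.p. on day 0. On day 4, the peritoneum was lavaged with 5 ml cold PBS containing 40 units/ml heparin, and cells were counted by hemocytometer in 0.1% crystal violet. Data are mean ± SEM; Dunnett's test.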

Mus musculus [2] = experiment: Inhibition of LPS-stimulated TNF production in CSF-1 primed mouse at 40 mg/kg, po administered 4.5 hr before LPS challenge and CSF-1 priming measured […] after LPS challenge; format: functional
Mus musculus [3] = experiment: Inhibition of LPS-stimulated TNF production in CSF-1 primed mouse at 40 mg/kg, po administered 0.5 hr before LPS challenge post CSF-1 priming measured […] after LPS challenge; format: functional
Osteoclast [4] = experiment: Inhibition of human osteoclast degradation of bone assessed as bone slice resorbed at 10 uM after 3 days by immunocytochemistry (reference value: 26.6 +/- 4.7 %); format: functional; details: 72 h
NFS-60 [5] = experiment: Growth inhibition of CSF1-stimulated mouse M-NFS-60 cells at 0.7 uM after 3 days by spectrophotometry; format: functional
Osteoclast [6] = experiment: Inhibition of human osteoclast degradation of bone assessed as reduction in 23C6(+) cells with more than 3 nuclei per cm2 of bone at 10 uM after 3 days by immunocytochemistry (reference value: 854 +/- 122 cells/cm2 of bone); format: functional
Macrophage = experiment: Effect on LPS-induced IL-6 production in CSF-1-stimulated human macrophages at 0.03906 to 20 uM preincubated for 30 mins before LPS stimulation measured after 20 hrs by ELISA; format: functional, cell-based
[7] = system: Peritoneal macrophage cell; experiment: Effect on LPS-induced IL-6 production in mouse intraperitoneal macrophages pretreated with CSF-1 at 0.03906 to 20 uM compound incubated for 30 mins before LPS stimulation measured after 20 hrs by ELISA; format: functional, cell-based
HUVEC = experiment: Growth inhibition of VEGF-stimulated HUVEC after 3 days by spectrophotometry; format: cell-based; details: Homo sapiens, 72 h
Outline: (§2)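 Cells cultured so that added serum or growth factor gave linear growth. Compound tested as a 10- to 12-point dose-response with a top concentration of 20 μM.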

Mus musculus [8] = experiment: Inhibition of thioglycolate-induced macrophage influx into peritoneal cavity in mouse at 20 mg/kg, po BID administered 7 days before and 4 days after thioglycolate challenge; format: functional; outline: as §1
[9] = target: [Pyruvate dehydrogenase (acetyl-transferring)] kinase isozyme 4, mitochondrial (Homo sapiens, UniProt Q16654); experiment: Inhibition of human His-tagged PDHK4 using biotin-YHGHSMSDPGVSYRRR-amide as substrate after 20 mins by scintillation proximity assay
[Pyruvate dehydrogenase (acetyl-transferring)] kinase isozyme 4, mitochondrial, sequence (Q16654 whole entry, the tested form may be a part): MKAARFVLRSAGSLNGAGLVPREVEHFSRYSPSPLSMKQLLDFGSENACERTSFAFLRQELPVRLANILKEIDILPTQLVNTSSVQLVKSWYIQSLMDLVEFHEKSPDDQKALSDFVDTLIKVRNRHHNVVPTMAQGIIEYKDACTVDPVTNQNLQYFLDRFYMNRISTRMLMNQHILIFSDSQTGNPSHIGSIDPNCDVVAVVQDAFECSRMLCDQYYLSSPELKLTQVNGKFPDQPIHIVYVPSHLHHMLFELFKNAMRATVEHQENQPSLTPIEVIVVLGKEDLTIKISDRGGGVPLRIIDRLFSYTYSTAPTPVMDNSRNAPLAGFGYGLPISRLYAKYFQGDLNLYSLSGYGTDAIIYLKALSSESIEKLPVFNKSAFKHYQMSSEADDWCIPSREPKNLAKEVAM
Outline: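 Catalytic domains of the human kinases were expressed, isolated and assayed with ATP and the appropriate substrate. Compound was tested as a 10- to 12-point dose-response up to a maximal 20 μM.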

Monocyte = experiment: Inhibition of LPS-stimulated growth of freshly isolated human monocytes at 1 uM preincubated for 30 mins before inducer addition measured after 5 days by WST-1 method; format: functional; details: read-out: GI
Rattus norvegicus [10] = organism: Rattus norvegicus; experiment: Inhibition of PTH-induced Wistar rat calvarial bone degradation assessed as reduction in DPPD level in media at 0.1 uM after 48 hrs; format: functional
Outline: (§3)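 Rat calvaria incubated with PTH plus compound for two consecutive 48-h periods. Medium from the second period assayed for deoxypyridinoline crosslinks (DPPD).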

Osteoclast [11] = experiment: Inhibition of human osteoclast degradation of bone assessed as reduction in 23C6(+) cells with more than 3 nuclei per cm2 of bone at 3 uM after 3 days by immunocytochemistry (reference value: 854 +/- 122 cells/cm2 of bone); format: functional
Rattus norvegicus [12] = organism: Rattus norvegicus; experiment: Inhibition of PTH-induced Wistar rat calvarial bone degradation assessed as reduction in DPPD level in media at 1 to 100 uM after 48 hrs; format: functional; outline: as §3
Osteoclast [13] = experiment: Inhibition of human osteoclast degradation of bone assessed as bone slice resorbed at 3 uM after 3 days by immunocytochemistry (reference value: 26.6 +/- 4.7 %); format: functional; details: 72 h
[14] = Cmax in mouse at 20 mg/kg, po; format: ADME, organism-based; design: dose 20 mg/kg, route oral; details: in vivo
Outline: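 Female mice given single oral doses (20 or 80 mg/kg) in 0.5% HPMC/0.1% Tween 80. Three mice killed with CO2 per time point; plasma extracted with isopropyl alcohol/acetonitrile, then vortexed, sonicated and centrifuged. Quantified by LC/MS (APCI positive mode, multiple-reaction monitoring) against a standard curve prepared in plasma.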

[15] = target: Proto-oncogene tyrosine-protein kinase LCK (Mus musculus, UniProt P06240); experiment: Inhibition of mouse LCK
Proto-oncogene tyrosine-protein kinase LCK, sequence (P06240 whole entry): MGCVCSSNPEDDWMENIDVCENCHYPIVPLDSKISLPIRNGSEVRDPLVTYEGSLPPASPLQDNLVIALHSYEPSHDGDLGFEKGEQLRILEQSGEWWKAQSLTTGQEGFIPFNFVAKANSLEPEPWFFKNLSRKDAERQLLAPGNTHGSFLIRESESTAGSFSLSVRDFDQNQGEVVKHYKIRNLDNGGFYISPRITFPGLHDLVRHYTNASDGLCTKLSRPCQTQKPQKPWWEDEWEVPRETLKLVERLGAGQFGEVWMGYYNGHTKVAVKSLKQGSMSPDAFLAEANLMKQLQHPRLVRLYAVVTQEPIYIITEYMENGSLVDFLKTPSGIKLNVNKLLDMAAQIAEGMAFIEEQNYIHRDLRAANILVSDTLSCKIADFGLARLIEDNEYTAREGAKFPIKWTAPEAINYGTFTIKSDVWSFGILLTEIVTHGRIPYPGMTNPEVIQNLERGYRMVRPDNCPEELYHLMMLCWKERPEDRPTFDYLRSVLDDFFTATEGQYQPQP

[16] = system: Peritoneal macrophage cell; experiment: Effect on LPS-induced TNF production in mouse intraperitoneal macrophages pretreated with CSF-1 at 0.03906 to 20 uM compound incubated for 30 mins before LPS stimulation measured after 20 hrs by ELISA; format: functional, cell-based
[17] = Growth inhibition of CSF1-stimulated mouse M-NFS-60 cells after 3 days by spectrophotometry; format: functional; details: NFS-60, 72 h; outline: as §2
NFS-60 [18] = experiment: Antitumor activity in mouse M-NFS-60 cells allografted in po dosed CD-1 nude mouse assessed as inhibition of tumor cell growth in peritoneal cavity compound starting 1 hr before challenge twice a day for 4 days measured after 4 days; format: functional, organism-based
Outline: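 CD-1 nude female mice (22-26 g); 1 × 10^7 M-NFS-60 cells in PBS injected i.p. Oral dosing b.i.d. at 20 and 80 mg/kg as a suspension in 0.5% hydroxypropylmethylcellulose/0.1% Tween 80 (0.2 ml per mouse), starting 1 h before cell injection. Peritoneal cells recovered by cold PBS-heparin lavage on day 4 and counted by hemocytometer after crystal violet dilution. Mean ± SEM; Dunnett's test.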

Osteoclast [19] = experiment: Inhibition of human osteoclast degradation of bone assessed as reduction in actin ring formation per cm2 of bone at 3 uM after 3 days by immunocytochemistry (reference value: 1546 +/- 232 /cm2 of bone); format: functional
[20] = Inhibition of human GST-tagged PKA using biotin-(6-amino caproic acid)-LRRASLGKKK-amide as substrate after 70 mins by scintillation proximity assay
Outline: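 Catalytic domains of human kinases expressed, isolated and assayed with ATP and the appropriate peptide substrate. Compound tested as a 10- to 12-point dose-response with a top concentration of 20 μM.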

Mus musculus [21] = experiment: Inhibition of thioglycolate-induced macrophage influx into peritoneal cavity in mouse at 20 mg/kg, po BID starting 1 hr before thioglycolate challenge for 4 days; format: functional; outline: as §1
[22] = Protein binding in cell-culture media with rat plasma at 3 uM; format: ADME, cell-free; details: read-out: PB (converted)
Outline: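 Compound at 3 μM was added to triplicate samples and incubated 1 h at 37°C. Samples were centrifuged through a 30,000-MW filter (1,500 × g, 15 min, 4°C). Percent bound was calculated from compound concentrations in the filtrate and retentate.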

IC50 [9]: > 28 µM
Cmax [14]: 1400 nM
IC50 [15]: > 10 µM
IC50 [20]: > 10 µM
fraction unbound at 3 µM [22]: 0.05
SMILES: COc1ccc(COc2ccc(Cc3cnc(N)nc3N)cc2OC)cc1 [GW632580X]
inhibition in vivo at 80 mg/kg (Mus musculus [1]): 25%
inhibition in vivo at 40 mg/kg (Mus musculus [2]): 58%
inhibition in vivo at 40 mg/kg (Mus musculus [3]): 63%
bone resorption (%) at 10 µM (Osteoclast [4]): 1.2%
growth inhibition (GI) (NFS-60 [5]): Active
Activity (Osteoclast [6]): 34 /cm2
Activity (Macrophage): inactive
Activity [7]: inactive
IC50 (HUVEC): 12 µM
inhibition in vivo at 20 mg/kg (Mus musculus [8]): 8%
inhibition of growth at 1 µM (Monocyte): 50%
inhibition (Rattus norvegicus [10]): 80%
Activity (Osteoclast [11]): 120 /cm2
inhibition (Rattus norvegicus [12]): Active
bone resorption (%) at 3 µM (Osteoclast [13]): 1.5%
Activity [16]: inactive
IC50 [17]: 0.33 µM
growth inhibition (GI) (NFS-60 [18]): Dose-dependent effect
Activity (Osteoclast [19]): 148 /cm2
inhibition in vivo at 20 mg/kg (Mus musculus [21]): 17%
